Laboratory results taken from paper PMC4079330 (Journal of Medicinal Chemistry, 2014).

Experiments:
Assay type in all cases: cell-based
[1] = system: iNOS (NOS2) mRNA in RAW 264.7 cells; test: Quantitative RT-PCR of iNOS mRNA, LPS; details: 20 ng/mL LPS, 20 h, maximal decrease over tested concentrations
In short: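 Quantitative real-time PCR for iNOS mRNA in RAW 264.7 cells co-incubated with 20 ng/mL LPS and a range of test compound concentrations for 20 h. Values expressed as fold change, with ligand-induced cells set to 1. Three biological replicates, each in technical duplicate, were averaged, with standard deviation as error.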

[2] = system: NF-κB activation through TLR4 in HEK 293T cells; test: SEAP reporter assay, LPS; details: 20 ng/mL LPS, concentrations up to 100 μM
[3] = system: NF-κB activation through TLR3 in HEK 293T cells; test: SEAP reporter assay, Poly I:C; details: 2.5 μg/mL Poly I:C, concentrations up to 100 μM
[4] = system: NF-κB signaling through tumor necrosis factor receptor (TNFR) in HEK 293T cells; test: SEAP reporter assay, TNF-α; details: 50 ng/mL TNF-α
TNF-α in RAW 264.7 cells = test: TNF-α ELISA; details: supernatant from nitric oxide plates
[5] = system: iNOS protein in RAW 264.7 cells; test: Western blot of iNOS protein; details: 20 ng/mL LPS, normalized to GAPDH
RAW 264.7 cells = test: WST1 cell viability assay; details: concentrations up to 100 μM
In short: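 Viability was read at every concentration tested in the NO assay, in RAW 264.7 cells given 20 ng/mL LPS plus a range of test compound concentrations. LC50 was taken as the concentration giving 50% cell viability. Test compound purity was above 95% by 1H NMR.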

Compound: CC(C)(C)OC(=O)N(Cc1ccco1)C(=O)c1ccc(CN2C(=O)c3ccccc3S2(=O)=O)cc1 [compound 103, tert-butyl N-(furan-2-ylmethyl)-N-{4-[(1,1,3-trioxo-2,3-dihydro-1λ^6,2-benzothiazol-2-yl)methyl]benzoyl}carbamate]
- decrease of iNOS mRNA [1]: up to 67%
- NF-κB activation (SEAP) [2]: did not down-regulate NF-κB activation
- NF-κB activation (SEAP) [3]: did not down-regulate NF-κB activation
- NF-κB signaling (SEAP) [4]: unaffected
- TNF-α cytokine levels (TNF-α in RAW 264.7 cells): no change in TNF-α cytokine levels
- iNOS protein expression [5]: reduces iNOS protein expression in a dose-dependent fashion
- cytotoxicity (RAW 264.7 cells): no cytotoxicity
